In PubChem BioAssay:
Calls of active or inactive are those of the source.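 The calls were made as follows, unless noted: active = current rise at least 3 SD above the untreated control mean in each of two repeat wells; inactive = the rest.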

How the values were obtained:
[1] = thallium flux activation in parental CHO cells, counter-screen for KCNQ1 potentiator project (AID 493006;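 active = duplicate-averaged activation above buffer control mean plus 5 SD of those controls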;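 as to activation: fluorescence ratio of max minus min over baseline after K+ and Tl+ depolarization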); settings: parental CHO-K1 cells, FluxOR thallium flux, at 10 µM; active compounds read high
Outline: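 Material: untransfected host CHO-K1 cells with FluxOR thallium dye. Timing: overnight 37 °C plating, 90 min RT dye, 20 min compound. Detection: kinetic FluxOR fluorescence, 10 s baseline, 110 s after stimulus. Read-out basis: max-minus-min fluorescence over baseline, percent of buffer-to-R-L3 span. Replicates: duplicate wells per compound, percent values averaged.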

[2] = molecular target: Potassium voltage-gated channel subfamily KQT member 1 (Homo sapiens) (UniProt P51787); assay: KCNQ1 potassium channel potentiators, confirmation, FluxOR thallium flux, CHO cells, duplicates (AID 493007;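 active = potentiation averaged over duplicate wells exceeding buffer-only control mean by more than 3 SD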;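 as to outcome: cells depolarized by a potassium plus thallium sulfate stimulus after compound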); settings: KCNQ1 cell line, FluxOR thallium flux fluorescence, at 10 µM; active compounds read high, % of reference activator effect, buffer zero
Potassium voltage-gated channel subfamily KQT member 1 (Homo sapiens), sequence (P51787 whole entry, looked up): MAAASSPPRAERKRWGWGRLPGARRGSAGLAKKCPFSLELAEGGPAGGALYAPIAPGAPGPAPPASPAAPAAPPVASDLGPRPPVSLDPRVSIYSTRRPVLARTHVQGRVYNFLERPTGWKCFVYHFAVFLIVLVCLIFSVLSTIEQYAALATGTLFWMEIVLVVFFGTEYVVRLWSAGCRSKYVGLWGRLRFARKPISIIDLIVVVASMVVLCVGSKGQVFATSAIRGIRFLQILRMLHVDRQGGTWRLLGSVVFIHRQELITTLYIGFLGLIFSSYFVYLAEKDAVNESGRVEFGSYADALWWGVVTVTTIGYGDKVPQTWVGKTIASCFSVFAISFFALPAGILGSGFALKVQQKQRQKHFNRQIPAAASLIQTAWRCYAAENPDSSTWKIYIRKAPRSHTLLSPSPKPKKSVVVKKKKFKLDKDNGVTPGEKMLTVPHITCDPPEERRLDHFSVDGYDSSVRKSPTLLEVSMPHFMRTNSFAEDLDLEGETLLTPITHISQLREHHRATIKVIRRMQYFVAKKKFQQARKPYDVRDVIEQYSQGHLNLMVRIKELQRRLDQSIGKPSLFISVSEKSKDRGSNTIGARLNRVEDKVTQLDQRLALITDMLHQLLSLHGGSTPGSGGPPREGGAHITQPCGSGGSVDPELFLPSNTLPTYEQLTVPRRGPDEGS
Outline: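 Test system – KCNQ1-expressing CHO cell line · Incubation – FluxOR dye loading 90 min, compound exposure 20 min, room temperature · Detection – FluxOR Tl+ flux fluorescence, 10 s baseline plus 110 s recording · Controls – buffer-only wells as 0% and R-L3 activator as 100%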

[3] = molecular target: Potassium voltage-gated channel subfamily KQT member 2 (Rattus norvegicus) (UniProt O88943); assay: rat KCNQ2 channel potentiation, selectivity assay for KCNQ1 potentiator project, KCNQ2-CHO-K1 cells (AID 493009;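 active = mean duplicate potentiation above the buffer control mean plus 5 SD of buffer wells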;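 also: assay conditions were tuned for KCNQ1 rather than KCNQ2 modulators; signal is max minus min fluorescence divided by baseline after thallium stimulus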); settings: FluxOR thallium flux fluorescence, at 10 µM; active compounds read high, scaled: buffer 0, activator control 100
Potassium voltage-gated channel subfamily KQT member 2 (Rattus norvegicus), sequence (O88943 whole entry, looked up): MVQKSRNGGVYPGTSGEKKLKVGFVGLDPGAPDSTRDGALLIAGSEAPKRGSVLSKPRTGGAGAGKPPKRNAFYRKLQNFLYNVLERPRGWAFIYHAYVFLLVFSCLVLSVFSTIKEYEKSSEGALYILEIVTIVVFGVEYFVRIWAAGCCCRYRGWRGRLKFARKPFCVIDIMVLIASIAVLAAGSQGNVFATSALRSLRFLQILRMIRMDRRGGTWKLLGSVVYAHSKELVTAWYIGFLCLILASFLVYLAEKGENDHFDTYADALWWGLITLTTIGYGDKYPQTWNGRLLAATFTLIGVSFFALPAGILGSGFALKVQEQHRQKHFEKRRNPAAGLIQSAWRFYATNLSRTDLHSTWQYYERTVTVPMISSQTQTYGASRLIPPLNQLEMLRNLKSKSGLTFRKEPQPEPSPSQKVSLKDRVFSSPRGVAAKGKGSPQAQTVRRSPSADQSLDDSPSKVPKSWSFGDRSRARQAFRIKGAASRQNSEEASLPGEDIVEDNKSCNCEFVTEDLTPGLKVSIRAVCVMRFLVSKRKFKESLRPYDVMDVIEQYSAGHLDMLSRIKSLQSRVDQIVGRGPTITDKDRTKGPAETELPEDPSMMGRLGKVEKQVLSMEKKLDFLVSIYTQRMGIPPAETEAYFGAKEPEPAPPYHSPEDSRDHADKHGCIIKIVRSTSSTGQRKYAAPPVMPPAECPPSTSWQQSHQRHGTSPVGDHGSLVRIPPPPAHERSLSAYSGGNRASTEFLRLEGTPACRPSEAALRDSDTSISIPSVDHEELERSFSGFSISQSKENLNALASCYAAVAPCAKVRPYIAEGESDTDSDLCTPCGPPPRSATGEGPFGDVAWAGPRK

[4] = molecular target: Potassium voltage-gated channel subfamily KQT member 1 (Homo sapiens) (UniProt P51787); assay: KCNQ1 channel current potentiators, confirmation, orthogonal assay for KCNQ1 potentiator project, IonWorks patch clamp, KCNQ1-CHO cells (AID 493184); settings: automated patch clamp current, at 10 µM; active compounds read high;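 as to current potentiation: percent change of the same well's current before compound addition so 0% = no change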
Outline: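 Read-out: Percent current increase versus pre-compound level | Assay system: CHO cells carrying KCNQ1 | Measured by: Automated perforated-patch electrophysiology | Medium: External bath solution at pH 7.4 | Dosing: One dose, 10 µM final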

| Compound | outcome [1] | outcome [2] | outcome [3] | outcome [4] | potentiation [2] | potentiation [3] | activation [1] | current potentiation [4] |
| --- | --- | --- | --- | --- | --- | --- | --- | --- |
| Cc1ccc(Cn2ncc3c(NN)ncnc32)cc1 | inactive | inactive | inactive | inactive | – | – | – | – |
| CC(C)(C)c1cc(C(=O)NNC(=O)c2ccc(C(F)(F)F)cc2)no1 | inactive | – | – | inactive | 32% (active) | 161% (active) | – | – |
| C/C(=N\NC(=O)c1cccc(F)c1)c1ccc(Br)s1 | inactive | inactive | inactive | inactive | – | – | – | – |
| COc1ccc(-c2csc(NC(=S)NC(=O)c3ccco3)n2)cc1 | – | – | – | inactive | 80.5% (active) | 216% (active) | 264% (active) | – |
| CSC(=S)N/N=C/c1ccccc1 | – | – | – | inactive | 48.5% (active) | 226% (active) | 245% (active) | – |
| O=C(NC(=S)Nc1ccccc1N1CCCCC1)c1cccs1 | – | – | – | inactive | 133% (active) | 234% (active) | 212% (active) | – |
| COc1ccccc1-n1cnc2cc(NCc3ccco3)ccc21 | inactive | – | inactive | inactive | 34.5% (active) | – | – | – |
| COc1ccc(C(=O)O/N=C(\N)Cc2ccc(Cl)cc2Cl)cc1OC | inactive | inactive | inactive | inactive | – | – | – | – |
| Cc1cc(Cl)n2nc(C)c(-c3ccc(Cl)cc3)c2n1 | – | – | – | inactive | 256% (active) | 340% (active) | 216% (active) | – |
| O=C(Nc1ccccc1)C1=C(c2ccccc2)S(=O)(=O)CCS1(=O)=O | inactive | inactive | inactive | inactive | – | – | – | – |
| COc1cccc(CNC(=O)C2CCN(S(=O)(=O)c3ccc(-n4cnnn4)cc3)CC2)c1 | inactive | inactive | inactive | inactive | – | – | – | – |
| CCCCN(CCCC)C(=S)NC(=O)c1ccccc1Cl | – | – | – | inactive | 238% (active) | 542% (active) | 556% (active) | – |
| CSc1nsc(SCC(=O)Nc2ccccc2)n1 | inactive | inactive | inactive | inactive | – | – | – | – |
| COc1cccc(Oc2cnc(N)nc2-c2ccc(OC)cc2O)c1 | inactive | inactive | inactive | inactive | – | – | – | – |
| CC1SCC(=NOCc2c(Cl)cccc2Cl)CS1 (stereo not given) | inactive | inactive | inactive | inactive | – | – | – | – |
| Cn1ccnc1SCC(=O)NC1CC1 | inactive | inactive | inactive | inactive | – | – | – | – |
| CN(CC(=O)Nc1ccc(F)c(F)c1F)C(=O)CC1OC(=O)c2ccccc21 (stereo not given) | inactive | inactive | inactive | inactive | – | – | – | – |
| O=C(Nc1ccc(N2CCN(c3ccc(O)cc3)CC2)cc1)Oc1ccccc1 | inactive | inactive | inactive | inactive | – | – | – | – |
| CCOC(=O)c1cccc(NC(=O)CCc2ccccc2)c1 | inactive | inactive | inactive | inactive | – | – | – | – |
| Cc1ccc(S(=O)(=O)NN2C(=O)/C(=C/c3cccc(F)c3)SC2=S)cc1 | – | – | – | – | 20.5% (active) | 152% (active) | 176% (active) | 37.3% (active) |

| Compound | outcome [1] | outcome [2] | outcome [3] | outcome [4] | potentiation [2] | potentiation [3] | activation [1] | current potentiation [4] |
| --- | --- | --- | --- | --- | --- | --- | --- | --- |
| CC(=O)c1c(N2CCCC2)[nH]c(-c2ccccc2)nc1=S | inactive | inactive | inactive | inactive | – | – | – | – |
| NS(=O)(=O)c1ccc(NC(=S)Nc2ccc(OCc3ccccc3)cc2)cc1 | inactive | inactive | inactive | inactive | – | – | – | – |
| O=C(NN1C(=O)C2C(c3ccccc3)C=CC(c3ccccc3)C2C1=O)c1ccncc1 (stereo not given) | – | – | – | inactive | 18% (active) | 152% (active) | 176% (active) | – |
| c1csc(-c2csc3ncnc(NCCCN4CCOCC4)c23)c1 | inactive | inactive | inactive | inactive | – | – | – | – |
| CCCN1C(=O)/C(=C/c2ccc(C)s2)NC1=S | – | – | – | inactive | 194% (active) | 412% (active) | 395% (active) | – |
| CCc1ccc2[nH]c(O)c(N=Nc3nc(-c4ccccc4)cs3)c2c1 | – | – | – | inactive | 178% (active) | 282% (active) | 186% (active) | – |
| O=C(CSc1ncnc2c1cnn2-c1ccc(F)cc1)NC1CCCC1 | inactive | inactive | inactive | inactive | – | – | – | – |
| Cc1ccc(C(=O)N2CCNC(=O)C2CC(=O)Nc2ccc(F)cc2)cc1C (stereo not given) | inactive | – | inactive | inactive | 37.5% (active) | – | – | – |
| Cc1ccc(SCc2[nH]nc3c2C(c2ccco2)C(C#N)=C(N)O3)cc1 (stereo not given) | inactive | inactive | inactive | inactive | – | – | – | – |
| CCc1ccc(-c2c(C)sc(NC(C)=O)c2C(N)=O)cc1 | inactive | inactive | inactive | inactive | – | – | – | – |
| O=C(c1cccc(-c2ccccc2F)c1)N1CC[C@@H](N2CCC(O)CC2)[C@H](O)C1 | inactive | inactive | inactive | inactive | – | – | – | – |
| CCCCOC(=O)Nc1ccccc1C(N)=O | inactive | inactive | inactive | inactive | – | – | – | – |
| O=C(NC(=S)Nc1ccc(N2CCCCC2)cc1)c1cccs1 | – | – | – | inactive | 74.5% (active) | 162% (active) | 158% (active) | – |
| O=C(CC(=O)c1ccccc1O)c1cccc(F)c1 | – | – | – | inactive | 50.5% (active) | 188% (active) | 164% (active) | – |
| CCC1CCCCN1C(=S)NC(=O)c1ccc([N+](=O)[O-])cc1 (stereo not given) | – | – | – | inactive | 92.5% (active) | 280% (active) | 244% (active) | – |
| O=C(O)CSc1c2c(nc3cc(C(=O)Nc4cccc(C(F)(F)F)c4)ccc13)CCC2 | inactive | inactive | inactive | inactive | – | – | – | – |
| N#CC(c1cccc(Cl)c1)c1ccc2c(C(F)(F)F)cc(C(F)(F)F)nc2n1 (stereo not given) | – | – | – | inactive | 234% (active) | 298% (active) | 144% (active) | – |
| COc1ccc(C(=O)NNC(=O)C(=O)Nc2ccc(C)cc2)cc1 | – | – | – | inactive | 123% (active) | 380% (active) | 254% (active) | – |
| COc1ccc(S(=O)(=O)NCCCN2CCOCC2)cc1F | inactive | inactive | inactive | inactive | – | – | – | – |
| Oc1c(Br)cc(Cl)cc1C=Nc1ccccc1Br | – | – | – | inactive | 161% (active) | 310% (active) | 296% (active) | – |

| Compound | outcome [1] | outcome [2] | outcome [3] | outcome [4] | potentiation [2] | potentiation [3] | activation [1] | current potentiation [4] |
| --- | --- | --- | --- | --- | --- | --- | --- | --- |
| CCCc1cc2c(-c3ccccc3)cc(=O)oc2cc1OCc1ccc(C(=O)O)o1 | – | – | – | inactive | 73% (active) | 222% (active) | 193% (active) | – |
| O=C(Nc1ccc2[nH]c(=S)sc2c1)Nc1ccccc1F | – | – | – | inactive | 68% (active) | 240% (active) | 150% (active) | – |
| COC(=O)c1cccnc1NC(=S)NC1CCCCC1 | – | – | – | inactive | 36.5% (active) | 233% (active) | 208% (active) | – |
| Oc1c(Br)cc(Br)cc1C=Nc1ccc2c(c1)OCO2 | – | inactive | inactive | inactive | – | – | 172% (active) | – |
| CCOC(=O)C1(CC2CCCCO2)CCN(Cc2cc3ccccc3[nH]2)CC1 (stereo not given) | inactive | inactive | inactive | inactive | – | – | – | – |
| O=C(NC(=S)Nc1ccccc1N1CCOCC1)c1sc2ccccc2c1Cl | inactive | – | inactive | inactive | 34% (active) | – | – | – |
| Cc1cc(C)n(-c2nc(NCCN(C)C)c3c4c(sc3n2)COC(C)(C)C4)n1 | inactive | inactive | inactive | inactive | – | – | – | – |
| Cc1ccc(C(=O)NCCC(=O)NCc2cc(=O)n(C)c(=O)n2C)cc1 | inactive | inactive | inactive | inactive | – | – | – | – |
| O=[N+]([O-])c1ccc(/C=C/C2=NN(c3ccccc3)C(c3ccco3)C2)o1 (stereo not given) | inactive | inactive | inactive | inactive | – | – | – | – |
| O=C(CNCC1CCCCC1)Nc1ccc(OC(F)(F)F)cc1 | inactive | inactive | inactive | inactive | – | – | – | – |
| CCCCc1nc2sc3c(SCCN(C)C)ncnc3c2c2c1CCC2 | – | – | – | inactive | 122% (active) | 183% (active) | 207% (active) | – |
| Cc1ccc(NC(=O)CN(C)C(=O)CCOc2ccccc2C)cc1 | inactive | inactive | inactive | inactive | – | – | – | – |
| COc1ccc2nc(N3C(=O)/C(=C/c4ccccc4)NC3=S)sc2c1 | – | – | – | inactive | 204% (active) | 486% (active) | 380% (active) | – |
| CCOC(=O)c1c(C)[nH]c(C(=O)Cn2nnc(-c3ccccc3Cl)n2)c1C | inactive | inactive | inactive | inactive | – | – | – | – |
| CN1C(=O)NC(c2ccc(O)cc2)C(C(=O)c2cccs2)C1(O)C(F)(F)F (stereo not given) | inactive | inactive | inactive | inactive | – | – | – | – |
| Cc1cccc(C(=O)Nc2ccccc2C(=O)NCc2cccnc2)c1 | inactive | inactive | inactive | inactive | – | – | – | – |
| O=C(NC(=S)Nc1ccc(C(F)(F)F)cc1)c1csnn1 | – | – | – | inactive | 269% (active) | 555% (active) | 590% (active) | – |
| O=C(COc1ccccc1Cl)N(Cc1cccs1)C1CCS(=O)(=O)C1 (stereo not given) | inactive | inactive | inactive | inactive | – | – | – | – |
| O=c1c2cc(NC(=S)NCCCN3CCC(Cc4ccccc4)CC3)ccc2nc2n1CCCCC2 | inactive | inactive | inactive | inactive | – | – | – | – |
| O=C(Cn1c(C(F)(F)F)nc2ccccc21)N=Nc1c(O)[nH]c2ccc(Br)cc12 | inactive | inactive | inactive | inactive | – | – | – | – |
